How the values were obtained:
Plasma [1] = experiment: AUC (infinity) in Sprague-Dawley rat plasma assessed as FDUR formation at 49.87 mg/kg administered through oral gavage measured up to 24 hrs by HPLC-MS/MS analysis; assay type: ADME, organism-based; parameters: dose 49.87 mg/kg, route oral, time infinity; conditions: in vivo
Summary of the method: (§1)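 Male Sprague-Dawley rats (220 ± 20 g), single gavage of 0.096 mmol/kg. FDUR was dosed in H2O; the prodrugs were dosed in 20% hydroxypropyl-β-cyclodextrin. n = 3 per time point, sampled at 0.25–24 h. Plasma (EDTA-K2, cardiac puncture) and freeze-clamped liver were homogenized in 20 mM EDTA-K2/70% MeOH. Analytes measured by HPLC-MS/MS in ESI negative mode.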

[2] = Half life in rat plasma by HPLC analysis; assay type: ADME, cell-free
Summary of the method: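 Rat plasma, 37 °C. Compound added from a 2.5 mM stock, sampled at 0–24 h, quenched with MeOH. Analyzed by HPLC-UV at 267 nm (C8 column, MeOH:H2O 68:32). Triplicate samples.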

Liver [3] = experiment: AUC (infinity) in Sprague-Dawley rat liver assessed as FdUMP formation at 49.87 mg/kg administered through oral gavage measured up to 24 hrs by HPLC-MS/MS analysis; assay type: ADME, organism-based; parameters: dose 49.87 mg/kg, time infinity, route oral; conditions: in vivo; summary of the method: as §1
Plasma [4] = experiment: Cmax in Sprague-Dawley rat plasma assessed as 5-FU formation at 49.87 mg/kg administered through oral gavage measured up to 24 hrs by HPLC-MS/MS analysis; assay type: ADME, organism-based; parameters: dose 49.87 mg/kg, route oral; conditions: in vivo; summary of the method: as §1
Liver [5] = experiment: AUC (infinity) in Sprague-Dawley rat liver assessed as FDUR formation at 49.87 mg/kg administered through oral gavage measured up to 24 hrs by HPLC-MS/MS analysis; assay type: ADME, organism-based; parameters: dose 49.87 mg/kg, route oral, time infinity; conditions: in vivo; summary of the method: as §1
Liver [6] = experiment: Cmax in Sprague-Dawley rat liver assessed as FdUMP formation at 49.87 mg/kg administered through oral gavage measured up to 24 hrs by HPLC-MS/MS analysis; assay type: ADME, organism-based; parameters: dose 49.87 mg/kg, route oral; conditions: in vivo; summary of the method: as §1
Liver [7] = experiment: Drug metabolism in phenobarbital/beta-napthoflavone treated Sprague-Dawley rat liver S9 fraction assessed as prodrug activation at 50 uM preincubated for 5 mins followed by NADPH addition measured up to 60 mins by HPLC-MS/MS analysis; assay type: ADME, subcellular; conditions: s9, 1 h
Summary of the method: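 S9 prepared from livers of Sprague-Dawley rats dosed i.g. with phenobarbital/β-naphthoflavone for 3 days. Incubation: 100 mM KH2PO4 pH 7.4, 5 mg/mL S9, compound at 50 μM, 5 min preincubation at 37 °C, then 2 mM NADPH. Samples at 0–60 min, MeOH extraction, FdUMP (m/z 325→129) measured by HPLC-MS/MS. Triplicate.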

[8] = Ratio of FdUMP AUC (infinity) in Sprague-Dawley rat liver to FDUR AUC (infinity) in Sprague-Dawley rat plasma at 49.87 mg/kg administered through oral gavage; assay type: ADME, organism-based; conditions: in vivo
Summary of the method: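 Male Sprague-Dawley rats (220 20 g), single gavage of 0.096 mmol/kg prodrug in 20% hydroxypropyl-β-cyclodextrin. Blood by cardiac puncture under isoflurane and liver at 0.25–24 h, n = 3 per time point. Liver freeze-clamped and homogenized in 20 mM EDTA-K2/70% MeOH. FdUMP (liver) and FDUR (plasma) by HPLC-MS/MS, negative ESI. Index = AUC(inf) liver FdUMP / AUC(inf) plasma FDUR.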

[9] = Cytotoxicity against human SMMC7721 cells assessed as reduction in cell viability after 72 hrs by MTT assay; assay type: functional, cell-based; conditions: SMMC-7721, 72 h
Summary of the method: (§2)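 Cells in RPMI-1640 with 10% FBS, seeded at 4 × 10³ per well and attached for 24 h. Compound (DMSO ≤0.5% final) added for 72 h at 37 °C, 5% CO2. Viability read by MTT. IC50 set against 0.5% DMSO-treated cells taken as 100% viable. Mean of two independent experiments, each run in triplicate.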

Plasma [10] = experiment: Cmax in Sprague-Dawley rat plasma assessed as FDUR formation at 49.87 mg/kg administered through oral gavage measured up to 24 hrs by HPLC-MS/MS analysis; assay type: ADME, organism-based; parameters: dose 49.87 mg/kg, route oral; conditions: in vivo; summary of the method: as §1
Liver [11] = experiment: Cmax in Sprague-Dawley rat liver assessed as FDUR formation at 49.87 mg/kg administered through oral gavage measured up to 24 hrs by HPLC-MS/MS analysis; assay type: ADME, organism-based; parameters: dose 49.87 mg/kg, route oral; conditions: in vivo; summary of the method: as §1
[12] = Half life in dog plasma by HPLC-MS/MS analysis; assay type: ADME, cell-free, Canis lupus familiaris
Summary of the method: (§3)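 Compound at 1 μg/mL final in dog or human plasma, 37 °C. Sampled at 0–24 h and quenched with ice-cold MeOH containing internal standard. Parent measured by LC-MS/MS in ESI negative mode; t1/2 calculated from percent remaining versus 0 h.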

[13] = Half life in human plasma by HPLC-MS/MS analysis; assay type: ADME, cell-free; summary of the method: as §3
[14] = Cytotoxicity against human LO2 cells assessed as reduction in cell viability after 72 hrs by MTT assay; assay type: cell-based; conditions: L02, 72 h; summary of the method: as §2
Liver [15] = experiment: Drug uptake in Sprague-Dawley rat liver S9 fraction treated with (S)-Isopropyl 2-(((R)-(((2R,3S,5R)-5-(5-fluoro-2,4-dioxo 3,4-dihydropyrimidin-1(2H)-yl)-3-hydroxytetrahydrofuran-2-yl)methoxy)((2-methylbenzyl)oxy)phosphoryl)amino)propanoate at 20 ug/mL preincubated for 5 mins followed by NADPH addition measured at 20 mins by HPLC-MS/MS analysis; assay type: ADME, subcellular; conditions: s9, 20 min
Summary of the method: (§4)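 Rat liver S9 (10 mg/mL) incubated with compound at 20 μg/mL. Parent, intermediate A and FdUMP followed over time by HPLC-MS/MS. Negative control run without NADPH.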

Plasma [16] = experiment: AUC (infinity) in Sprague-Dawley rat plasma assessed as 5-FU formation at 23.62 mg/kg administered through oral gavage measured up to 24 hrs by HPLC-MS/MS analysis; assay type: ADME, organism-based; parameters: dose 23.62 mg/kg, route oral, time infinity; conditions: in vivo; summary of the method: as §1
Plasma [17] = experiment: AUC (infinity) in Sprague-Dawley rat plasma assessed as FDUR formation at 23.62 mg/kg administered through oral gavage measured up to 24 hrs by HPLC-MS/MS analysis; assay type: ADME, organism-based; parameters: dose 23.62 mg/kg, time infinity, route oral; conditions: in vivo; summary of the method: as §1
Plasma [18] = experiment: Cmax in Sprague-Dawley rat plasma assessed as 5-FU formation at 23.62 mg/kg administered through oral gavage measured up to 24 hrs by HPLC-MS/MS analysis; assay type: ADME, organism-based; parameters: dose 23.62 mg/kg, route oral; conditions: in vivo; summary of the method: as §1
Liver [19] = experiment: Cmax in Sprague-Dawley rat liver assessed as 5-FU formation at 23.62 mg/kg administered through oral gavage measured up to 24 hrs by HPLC-MS/MS analysis; assay type: ADME, organism-based; parameters: dose 23.62 mg/kg, route oral; conditions: in vivo; summary of the method: as §1
[20] = Ratio of FdUMP AUC (infinity) in Sprague-Dawley rat liver to FDUR AUC (infinity) in Sprague-Dawley rat plasma at 23.62 mg/kg administered through oral gavage; assay type: ADME, organism-based; conditions: in vivo
Liver [21] = experiment: AUC (infinity) in Sprague-Dawley rat liver assessed as FdUMP formation at 23.62 mg/kg administered through oral gavage measured up to 24 hrs by HPLC-MS/MS analysis; assay type: ADME, organism-based; parameters: dose 23.62 mg/kg, time infinity, route oral; conditions: in vivo; summary of the method: as §1
Plasma [22] = experiment: Cmax in Sprague-Dawley rat plasma assessed as FDUR formation at 23.62 mg/kg administered through oral gavage measured up to 24 hrs by HPLC-MS/MS analysis; assay type: ADME, organism-based; parameters: dose 23.62 mg/kg, route oral; conditions: in vivo; summary of the method: as §1
Liver [23] = experiment: Cmax in Sprague-Dawley rat liver assessed as FdUMP formation at 23.62 mg/kg administered through oral gavage measured up to 24 hrs by HPLC-MS/MS analysis; assay type: ADME, organism-based; parameters: dose 23.62 mg/kg, route oral; conditions: in vivo; summary of the method: as §1
Liver [24] = experiment: AUC (infinity) in Sprague-Dawley rat liver assessed as 5-FU formation at 23.62 mg/kg administered through oral gavage measured up to 24 hrs by HPLC-MS/MS analysis; assay type: ADME, organism-based; parameters: dose 23.62 mg/kg, time infinity, route oral; conditions: in vivo; summary of the method: as §1
H22 = experiment: Antitumor activity against mouse H22 cells implanted in KM mouse assessed as tumor growth inhibition at 60 mg/kg administered daily through oral gavage after 8 days; assay type: functional; conditions: 192 h
Summary of the method: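 Syngeneic H22 hepatoma: 2 × 10⁶ cells injected s.c. in the axilla (0.9% saline) of female KM mice, n = 10 per group. From day 2, daily oral gavage for 8 days. Test agent given in 35% PEG400; sorafenib suspended in 0.5% CMC-Na. Tumor weight taken on day 8; inhibition rate calculated versus the vehicle group.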

Mus musculus = experiment: Toxicity in KM mouse implanted with mouse H22 cells assessed as body weight level at 60 mg/kg administered daily through oral gavage after 8 days (reference value: 22.1 +/- 0.8g); assay type: organism-based; conditions: in vivo, 192 h
Liver [25] = experiment: Drug uptake in Sprague-Dawley rat liver S9 fraction treated with (S)-Isopropyl 2-(((R)-(((2R,3S,5R)-5-(5-fluoro-2,4-dioxo-3,4-dihydropyrimidin-1(2H)-yl)-3-hydroxytetrahydrofuran-2-yl)methoxy)((2-methylbenzyl)oxy)phosphoryl)amino)propanoate at 20 ug/mL after 20 mins by HPLC-MS/MS analysis in absence of NADPH; assay type: ADME; conditions: s9, 20 min; summary of the method: as §4

Work on `Cc1ccccc1COP(=O)(NCc1ccccc1)OC[C@H]1O[C@@H](n2cc(F)c(=O)[nH]c2=O)C[C@@H]1O` (stereo partly specified) yielded an AUC (Plasma [1]) of 41 ng·h/mL, a half-life [2] of over 24 h and an AUC (Liver [3]) of under 155 ng·h/g. It also gave a Cmax (Plasma [4]) of 14 ng/mL, an AUC (Liver [5]) of 838 ng·h/g and a Cmax (Liver [6]) of 55 ng/g. The Drug metabolism (Liver [7]) was 58.4 nmol/min/mg, the “Ratio AUC” value [8] was under 3.8 and the IC50 [9] was 18.6 µM. It also gave a Cmax (Plasma [10]) of 40 ng/mL and a Cmax (Liver [11]) of 50 ng/g.
In the case of `O=c1[nH]c(=O)n([C@H]2C[C@H](O)[C@@H](COP(=O)(NCc3ccccc3)OCc3ccccc3[N+](=O)[O-])O2)cc1F` (stereo partly specified), the half-life [2] is reported as over 24 h, the Drug metabolism (Liver [7]) is reported as 44.7 nmol/min/mg and the IC50 [9] is reported as over 500 µM.
`O=c1[nH]c(=O)n([C@H]2C[C@H](O)[C@@H](COP(=O)(NCc3ccccc3)OCc3ccc(F)cc3)O2)cc1F` (stereo partly specified) showed a half-life [2] of over 24 h, a Drug metabolism (Liver [7]) of 26.3 nmol/min/mg and an IC50 [9] of 150 µM.
Work on `O=c1[nH]c(=O)n([C@H]2C[C@H](O)[C@@H](COP(=O)(NCc3ccccc3)OCc3ccc([N+](=O)[O-])cc3)O2)cc1F` (stereo partly specified) yielded a half-life [2] of over 24 h, a Drug metabolism (Liver [7]) of 40 nmol/min/mg and an IC50 [9] of over 1000 µM.
For `Cc1ccccc1COP(=O)(N[C@@H](C)C(=O)OC(C)C)OC[C@H]1O[C@@H](n2cc(F)c(=O)[nH]c2=O)C[C@@H]1O` (stereo partly specified), the half-life [2] was under 0.083 h, the half-life [12] was over 24 h and the half-life [13] was over 24 h. It also gave an IC50 [9] of 276 µM and an IC50 [14] of 333 µM.
Compound `O=c1[nH]c(=O)n([C@H]2C[C@H](O)[C@@H](COP(=O)(NCc3ccccc3)OCc3cccc([N+](=O)[O-])c3)O2)cc1F` (stereo partly specified) has a half-life [2] of over 24 h and a Drug metabolism (Liver [7]) of 14.9 nmol/min/mg.
For `O=c1[nH]c(=O)n([C@H]2C[C@H](O)[C@@H](COP(=O)(NCc3ccccc3)OCc3ccccc3Br)O2)cc1F` (stereo partly specified), the half-life [2] was over 24 h, the Drug metabolism (Liver [7]) was 49.6 nmol/min/mg and the IC50 [9] was 151 µM.
Work on `O=c1[nH]c(=O)n([C@H]2C[C@H](O)[C@@H](COP(=O)(NCc3ccccc3)OCc3ccccc3)O2)cc1F` (stereo partly specified) yielded a half-life [2] of over 24 h, a Drug metabolism (Liver [7]) of 17.4 nmol/min/mg and an IC50 [9] of 365 µM.
In the case of `O=c1[nH]c(=O)n([C@H]2C[C@H](O)[C@@H](COP(=O)(O)O)O2)cc1F` [5-FLUORODEOXYURIDYLATE], the Drug uptake (Liver [15]) is reported as “metabolite_detected”.
`O=c1[nH]c(=O)n([C@H]2C[C@H](O)[C@@H](CO)O2)cc1F` [FLOXURIDINE] showed an AUC (Plasma [16]) of 209 ng·h/mL, an AUC (Plasma [17]) of 308 ng·h/mL and a Cmax (Plasma [18]) of 169 ng/mL. For the same compound, the Cmax (Liver [19]) was 60 ng/g, the “Ratio AUC” value [20] was under 0.11 and the AUC (Liver [21]) was under 34 ng·h/g. For the same compound, the Cmax (Plasma [22]) was 180 ng/mL, the Cmax (Liver [23]) was 9 ng/g and the AUC (Liver [24]) was 232 ng·h/g.
With `CNC(=O)c1cc(Oc2ccc(NC(=O)Nc3ccc(Cl)c(C(F)(F)F)c3)cc2)ccn1` [SORAFENIB] the inhibition in vivo at 60 mg/kg (H22) was 50.8% and the Activity (Mus musculus) was 26.4 g.
In the case of `Cc1ccccc1C(=O)O` [TOLUIC ACID], the Drug metabolism (Liver [25]) is reported as “metabolite_detected”.
